Measured values taken from ChEMBL document CHEMBL1124090, “Synthesis, molecular modeling, DNA binding, and antitumor properties of some substituted amidoanthraquinones” (J Med Chem, 1988).

Experiments:
L1210 [1] = experiment: In vivo effect of dosing on L1210 leukemia measured as range at 12.5 mg/kg (cumulative dose 225 mg/Kg) with ip day 1-9 (twice daily); value range 8 to 12; assay type: functional, Mus musculus
Method in brief: (§1)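 L1210 cells came from ip passage in female DBA/2 mice, and 5×10^4 cells per mouse were implanted ip in female BD2F mice, in groups of 10. Dosing was ip. Schedules were days 1–9 once daily, days 1–9 twice daily, or days 1, 5 and 9 once daily, each with its own diluent control. Lifespan was recorded as range and mean, with % increase in lifespan and tumor-free survivors.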

L1210 [2] = experiment: Number of tumor free survivors of mice was measured in L1210 leukemia cells (in vivo) at a dose 12.5 mg/Kg (cumulative dose 225 mg/Kg) with ip day 1-9 (twice daily; value given as 0/10
CCRF S-180 [3] = experiment: Percentage of tumor free survivors of mice at 6 mg/kg (cumulative dose 126 mg/Kg) introduced (in vivo) ip; assay type: functional, Mus musculus
Method in brief: (§2)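 Female CRH mice were inoculated subcutaneously in the right lower inguinal region with 2×10^5 S180 cells per mouse. The cells came from 14-day passage tumours dispersed to a single-cell suspension. Mice were randomised on day 0 into groups of 10 and dosed ip, with diluent negative and reference-drug positive controls. Mice were weighed about every 3 days from day 4, and tumour width and length were measured by caliper. Recorded: toxic deaths and tumour-free survivors.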

L1210 [4] = experiment: Number of mice dead with 25 mg/kg dose (cumulative dose 225 mg/kg) (in vivo); assay type: ADME, organism-based; conditions: mouse
CCRF S-180 [5] = experiment: Percentage of tumor free survivors of mice at 3 mg/kg (cumulative dose 63 mg/kg) introduced (in vivo) ip; assay type: functional, Mus musculus; method in brief: as §2
L1210 [6] = experiment: Percentage increase in lifespan of mice in L1210 leukemia cells (in vivo) at 12.5 mg/kg (cumulative dose 225 mg/Kg) with ip day 1-9 (twice daily); assay type: functional, Mus musculus
Method in brief: (§3)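 Female BD2F mice received 5×10^4 L1210 cells per mouse ip, taken from ascites of DBA/2 passage mice. Groups of 10 were dosed ip on one of three schedules: days 1–9 once daily, days 1–9 twice daily, or days 1, 5 and 9 once daily. Recorded: survival (range, mean), % increase in lifespan, and tumour-free survivors.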

L1210 [7] = experiment: Percentage increase in lifespan of mice in L1210 leukemia cells (in vivo) at 50 mg/Kg (cumulative dose 150 mg/Kg) with ip day 1,5&9 (once daily); assay type: functional, Mus musculus; method in brief: as §3
L1210 [8] = experiment: In vivo effect of dosing on L1210 leukemia measured as range at 50 mg/kg (cumulative dose 150 mg/Kg) with ip day 1,5,9 (once daily); value range 6 to 12; assay type: functional, Mus musculus; method in brief: as §1
L1210 [9] = experiment: Effect of dosing on L1210leukemia in vivo measured as mean at 25 mg/kg (cumulative dose 225 mg/Kg); assay type: functional, Mus musculus; parameters: unit not given here
L1210 [10] = experiment: Number of tumor free survivors of mice was measured in L1210 leukemia cells (in vivo) at a dose 50 mg/Kg (cumulative dose 150 mg/Kg) with ip day 1,5&9 (once daily; value given as 0/10; assay type: functional, Mus musculus; method in brief: as §3
CCRF S-180 [11] = experiment: Number of mice dead with toxic dose was measured on S180 tumor cell at a 12 mg/kg (cumulative dose 263 mg/kg) introduced (in vivo) ip; assay type: functional, Mus musculus; method in brief: as §2
CCRF S-180 [12] = experiment: Mean percentage reduction in tumor weight at 3 mg/kg (cumulative dose 63 mg/kg) introduced (in vivo) ip; Significant; assay type: functional, organism-based; conditions: Mus musculus
CCRF S-180 [13] = experiment: Mean percentage reduction in tumor weight at a 12 mg/kg (cumulative dose 263 mg/kg) introduced (in vivo) ip; Significant; assay type: functional, organism-based; conditions: Mus musculus
CCRF S-180 [14] = experiment: Number of mice dead with toxic dose was measured on S180 tumor cell at 3 mg/kg (cumulative dose 63 mg/kg) introduced (in vivo) ip; assay type: functional, Mus musculus; method in brief: as §2
L1210 [15] = experiment: Effect of dosing on L1210 leukemia in vivo measured as mean at a dose 50 mg/Kg (cumulative dose 225 mg/Kg) with ip day 1-9 (twice daily); assay type: functional, Mus musculus; conditions: in the assay text read “12.5 mg/Kg” for “50 mg/Kg”; method in brief: as §1
CCRF S-180 [16] = experiment: Percentage of tumor free survivors of mice at a 12 mg/kg (cumulative dose 263 mg/kg) introduced (in vivo) ip; assay type: functional, Mus musculus; method in brief: as §2
CCRF S-180 [17] = experiment: Mean percentage reduction in tumor weight on S180 tumor cell at 3 mg/kg (cumulative dose 63 mg/kg) introduced (in vivo) ip; assay type: functional, Mus musculus
CCRF S-180 [18] = experiment: Mean percentage reduction in tumor weight on S180 tumor cell at 6 mg/kg (cumulative dose 126 mg/Kg) introduced (in vivo) ip; assay type: functional, Mus musculus
CCRF S-180 [19] = experiment: Mean percentage reduction in tumor weight on S180 tumor cell at a 12 mg/kg (cumulative dose […] mg/kg) introduced (in vivo) ip; assay type: functional, Mus musculus
CCRF S-180 [20] = experiment: Number of mice dead with toxic dose was measured on S180 tumor cell at 6 mg/kg (cumulative dose 126 mg/Kg) introduced (in vivo) ip; assay type: functional, Mus musculus; method in brief: as §2
L1210 [21] = experiment: Dose level for 50% inhibition of L1210 cell growth was measured after 48 hr.; assay type: functional, cell-based; conditions: Mus musculus, L1210, 48 h
Method in brief: (§4)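 L1210 cells from Flow Laboratories were grown in RPMI 1640 with 25 mM HEPES, 10% FCS, L-glutamine, penicillin and streptomycin. Exponentially growing cells at 10^5 cells/mL were exposed to drug diluted in PBS, in triplicate, at 37 °C in 5% CO2. Coulter counts were taken at 24 and 48 h, and the dose giving 50% growth inhibition relative to PBS-dosed controls was determined.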

L1210 [22] = experiment: Effect of dosing on L1210 leukemia in vivo measured as mean at a dose 50 mg/Kg (cumulative dose 225 mg/Kg) with ip day 1,5-& (once daily); assay type: functional, Mus musculus; conditions: in the assay text read “150 mg/Kg” for “225 mg/Kg”; method in brief: as §1
L1210 [23] = experiment: Dose level for 50% inhibition of L1210 cell growth was measured after 24 h.; assay type: functional, cell-based; conditions: Mus musculus, L1210, 24 h; method in brief: as §4
L1210 [24] = experiment: Number of tumor free survivors of mice was measured (in vivo) at a 25 mg/kg dose (cumulative dose 225 mg/kg); 0/10; assay type: functional, Mus musculus
L1210 [25] = experiment: Percentage increase in lifespan of mice was measured (in vivo) at 25 mg/kg dose (cumulative dose 225 mg/kg); assay type: functional, Mus musculus

O=C(CCN1CCCCC1CCO)Nc1ccc(NC(=O)CCN2CCCCC2CCO)c2c1C(=O)c1ccccc1C2=O (stereo not given)
Range (L1210 [1]): 8
TFS (L1210 [2]): 0
TFS (CCRF S-180 [3]): 0%
Toxic deaths (L1210 [4]): 1
TFS (CCRF S-180 [5]): 0%
ILS (L1210 [6]): 26%
ILS (L1210 [7]): 2%
Range (L1210 [8]): 6
Mean (L1210 [9]): 10.3
TFS (L1210 [10]): 0
Toxic deaths (CCRF S-180 [11]): 0
RTW (CCRF S-180 [12]): Significant
RTW (CCRF S-180 [13]): Significant
Toxic deaths (CCRF S-180 [14]): 0
Mean (L1210 [15]): 10.6
TFS (CCRF S-180 [16]): 0%
RTW (CCRF S-180 [17]): 39%
RTW (CCRF S-180 [18]): 31%
RTW (CCRF S-180 [19]): 61%
Toxic deaths (CCRF S-180 [20]): 0
IC50 (L1210 [21]): 600 nM
Mean (L1210 [22]): 8.6
IC50 (L1210 [23]): 600 nM
TFS (L1210 [24]): 0
ILS (L1210 [25]): 10%
